MrgX1 antag: blocks BAM8-22 activation of human MrgX1 receptor; Q96LB2; MRGX1-HEK293 calcium flux, Fluo-4, BAM8-22 antagonism; stronger effect = lower value; B-score at 10 µM; 310,000 tested, 1.3% active;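 active means calcium-response B-score plate-corrected more than 3 library SD below zero, starting fluorescence within 5 deviations, no agonist response on first addition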;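 further: peak minus trough fluorescence over baseline after final BAM8-22 challenge near maximal dose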
Target sequence (Q96LB2 whole entry, looked up): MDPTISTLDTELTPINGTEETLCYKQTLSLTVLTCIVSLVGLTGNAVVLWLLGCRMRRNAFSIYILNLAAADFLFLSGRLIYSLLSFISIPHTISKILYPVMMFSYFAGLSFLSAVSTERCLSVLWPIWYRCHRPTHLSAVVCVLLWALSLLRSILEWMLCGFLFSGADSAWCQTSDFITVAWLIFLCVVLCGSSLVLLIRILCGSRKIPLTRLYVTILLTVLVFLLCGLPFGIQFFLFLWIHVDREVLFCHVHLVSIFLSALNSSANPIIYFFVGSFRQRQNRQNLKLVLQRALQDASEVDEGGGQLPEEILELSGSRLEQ
MrgX1 PAM: human MrgX1 positive allosteric modulation, primary screen. MrgX1-HEK293, Fluo-4 calcium flux, FDSS; stronger effect = higher value. B-score at 10 µM. 310,000 tested, 0.63% active. AID 588675;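 active means plate-corrected calcium response at least 3 library SD above typical, normal starting fluorescence, not activating the receptor alone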;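 further: compound read alongside a low EC10 to EC30 dose of BAM8-22 agonist; peak minus trough fluorescence over baseline measured at the second addition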
RGS4 inh: human RGS4 inhibition. P49798. B-score at 10 µM. HEK293 M3R/RGS4 inducible, Fluo-4 calcium flux; stronger effect = higher value; triggered by carbachol at its EC20. 310,000 tested, 0.45% active;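 active means B-score, a plate-corrected calcium signal, over three deviations above library mean, with baseline fluorescence within five deviations of library mean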;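 further: RGS4 expression induced by doxycycline in cells with stable M3 receptor; B-score is computed from the integrated fluorescence ratio over baseline after carbachol; higher B-score means a larger calcium signal and so more RGS4 inhibition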
RGS4 act: potentiators or activators of RGS4 | HEK293 M3R/inducible RGS4, carbachol calcium flux Fluo4; stronger effect = lower value | 310,000 tested, 0.92% active | B-score at 10 µM;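 active means B-score of the integrated calcium signal more than 4 SD below the library mean, with starting fluorescence not abnormally high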;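 further: negative B-score means reduced calcium response which marks RGS4 activation or potentiation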
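Assay system: Inducible-RGS4 HEK293 cells carrying M3 receptor | Schedule: Compound preincubation 20 min at room temperature before agonist | Signal: Kinetic calcium fluorescence imaging with Fluo4-AM dye, 2 µM | Read-out basis: B score from integrated fluorescence ratio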
MrgX1 ag: activates human MrgX1 receptor signaling; B-score at 10 µM; AID 588627; Q96LB2; MrgX1-HEK293 cells, Fluo-4 calcium fluorescence, agonist mode; stronger effect = higher value; 310,000 tested, 0.44% active;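 active means calcium response B-score plate-corrected fluorescence ratio at least 3 library SD, with starting fluorescence B-score inside 5 SD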
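Test system: Stable human MrgX1 HEK293 cell line | Schedule: Overnight plating before 1 h dye loading | Read-out basis: Baseline-normalised fluorescence change ratio, B-scored | Detection: Kinetic calcium dye fluorescence, Fluo-4 NW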
Lipid droplet: hepatic lipid droplet formation modulation | AML12 mouse hepatocytes, oleate lipid droplets, BODIPY imaging | inhibition, % at 6.5 µM | 240,000 tested, 0.4% active | AID 1656;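 active means lipid droplet intensity inhibited by at least 50%, with more than 500 cells counted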
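Assay system: AML12 mouse liver cells | Compound dosing: One dose, 6.5 µM compound | Read-out basis: Droplet intensity reduction, % inhibition | Measured by: Fluorescence imaging, 20x objective, two fields per well | Schedule: Overnight treatment with compound plus oleate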
RGS4 act valid: confirmation of RGS4 activators; shares compounds with RGS4 act; HEK293 M3R/RGS4 inducible, carbachol calcium flux Fluo4; inhibition, % at 10 µM; 1,100 tested, 89% active; AID 602282;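 active means inhibition above 3 SD of the buffer control wells, cut at about 41% in these data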;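 further: signal is the integrated peak-minus-minimum Fluo4 fluorescence over baseline ratio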
RGS4 act ctr: counter-screen for RGS4 activators: effect in non-induced cells; shares compounds with RGS4 act; HEK293 M3R non-induced RGS4, Fluo4 calcium flux; after carbachol challenge at its EC90; inhibition, % at 10 µM; 1,100 tested, 82% active;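 active means inhibition exceeding 3 SD of buffer-only control wells, cut at about 26% in these data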;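 further: percent drop in integrated peak-minus-baseline over baseline Fluo4 ratio after carbachol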
Each line names hits and unclear results; the compound was inactive in the other large screens (follow-up assays come after a bar, where shown). A selection: hits, their analogues and other compounds. The true share with any hit is near 3.8%.

O=C(CSc1nc2ccccc2o1)N1c2ccccc2Sc2ccc(C(F)(F)F)cc21	none
CN(C)CCn1cnc2c(c1=N)C(c1ccccc1)c1ccc3ccccc3c1O2 (configuration not stated)	none
c1ccc(Oc2cc(-n3cncn3)ncn2)cc1	none
O=C(c1nnsc1S(=O)(=O)c1ccc(Cl)cc1)N1CCOCC1	none (no result: MrgX1 antag, MrgX1 PAM, MrgX1 ag)
O=C(Cc1ccccc1)N1CCC(c2ccccc2)C1 (configuration not stated)	none
COc1cc(C(=O)COC(=O)C2CCN(c3ccc(C(F)(F)F)cn3)CC2)ccc1OC(F)F	RGS4 act -8.7 (no result: Lipid droplet) | RGS4 act valid 76 | RGS4 act ctr 84
CC(C)NS(=O)(=O)c1ccc(CCC(=O)N2CCc3ccccc3C2)cc1	RGS4 act -7.5 | RGS4 act valid inactive | RGS4 act ctr inactive
COc1cc(O)c(C(CC(=O)N2CCOCC2)c2cc(OC)c(OC)c(OC)c2)c(OC)c1 (configuration not stated)	none (no result: MrgX1 antag, MrgX1 PAM, MrgX1 ag)
O=C1/C(=C\c2ccc(Br)cc2)SC(=S)N1NS(=O)(=O)c1ccccc1	none
CCN1CCCC(OC(=O)C(c2ccccc2)c2ccccc2)C1 (configuration not stated)	none (no result: RGS4 inh, RGS4 act, Lipid droplet)
O=C(/C=C/c1ccco1)NC(=S)Nc1cccc([N+](=O)[O-])c1	none
O=C(NCC1CCN(c2ccc(S(=O)(=O)N3CCOCC3)cc2)CC1)c1cccc(Cl)c1	RGS4 act -8.1 | RGS4 act valid 90 | RGS4 act ctr 92
Cc1nc(-c2ccc(S(=O)(=O)Oc3ccc(Cl)cc3Cl)s2)cs1	RGS4 act -8.4 | RGS4 act valid 89 | RGS4 act ctr 71
COc1cccc(C(=O)NCC2CCN(c3ccc(S(=O)(=O)N4CCOCC4)cc3)CC2)c1	RGS4 act -8.6 (no result: Lipid droplet) | RGS4 act valid 92 | RGS4 act ctr 58
O=C(CNc1cccc(S(=O)(=O)N2CCOCC2)c1)Nc1cccc(Br)c1	none (no result: Lipid droplet)
O=C(CSc1nc2ccccc2[nH]1)Nc1ccc(F)cc1	none (no result: Lipid droplet)
Cc1nn(-c2ccccc2)c(Cl)c1C(=O)OCC(=O)NCCc1ccccc1	RGS4 act -8 | RGS4 act valid 44 | RGS4 act ctr inactive
O=C(COC(=O)C1CCN(c2ccc(C(F)(F)F)cn2)CC1)c1ccc(Cl)cc1	RGS4 act -7.8 (no result: Lipid droplet) | RGS4 act valid 76 | RGS4 act ctr 31
COc1ccc(NS(=O)(=O)c2cccc(C(=O)NNC(=O)c3cc(S(N)(=O)=O)ccc3OC)c2)cc1	none (no result: Lipid droplet)
